Assay results published in ChEMBL document CHEMBL1129797, “Dual metalloprotease inhibitors. 6. Incorporation of bicyclic and substituted monocyclic azepinones as dipeptide surrogates in angiotensin-converting enzyme/neutral endopeptidase inhibitors” (J Med Chem, 1996).

Experiments:
Neprilysin = target: T1, Neprilysin (Rattus norvegicus, UniProt P07861); assay: In vitro inhibition of purified rat kidney Neutral endopeptidase.
T1 sequence (P07861 whole entry): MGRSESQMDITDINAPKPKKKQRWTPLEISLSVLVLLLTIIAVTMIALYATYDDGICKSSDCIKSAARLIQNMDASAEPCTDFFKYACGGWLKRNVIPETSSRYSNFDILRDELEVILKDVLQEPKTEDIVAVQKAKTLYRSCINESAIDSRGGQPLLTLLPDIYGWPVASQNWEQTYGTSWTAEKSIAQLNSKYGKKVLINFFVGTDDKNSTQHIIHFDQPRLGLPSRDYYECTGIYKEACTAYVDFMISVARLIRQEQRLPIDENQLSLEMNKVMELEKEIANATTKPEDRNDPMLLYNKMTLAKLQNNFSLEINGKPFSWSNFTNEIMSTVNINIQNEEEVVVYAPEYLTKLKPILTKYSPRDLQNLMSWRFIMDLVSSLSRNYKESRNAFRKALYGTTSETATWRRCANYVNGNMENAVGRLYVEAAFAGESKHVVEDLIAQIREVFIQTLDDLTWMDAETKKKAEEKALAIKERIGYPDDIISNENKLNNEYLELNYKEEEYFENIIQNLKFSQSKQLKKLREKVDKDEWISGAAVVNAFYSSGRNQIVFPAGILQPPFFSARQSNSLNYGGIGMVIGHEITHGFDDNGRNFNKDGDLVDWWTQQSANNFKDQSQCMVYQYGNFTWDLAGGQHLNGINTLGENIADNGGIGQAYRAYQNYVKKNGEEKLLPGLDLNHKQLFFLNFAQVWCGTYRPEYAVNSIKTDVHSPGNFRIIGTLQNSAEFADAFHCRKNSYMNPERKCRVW
Method in brief: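 Rat kidney membrane enzyme solubilized (1% deoxycholate, papain/DTT, 37 °C 90 min), purified by gel filtration and phenyl sepharose. Enzyme in 0.05% Triton X-100 with 50 mM Tris-HCl pH 7.5, preincubated 10 min with inhibitor; 0.5 mM dansyl-Gly-Phe-Arg added. Incubated 37 °C, 30 min; stopped with HCl. Dansyl-Gly extracted into ethyl acetate; fluorescence ex 342/em 510 nm, zero-time corrected, versus no-inhibitor.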

Rattus norvegicus = assay: Intravenous effective dose required to inhibit 50% of the AI pressor response in normotensive rats; assay type: functional
Method in brief: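 Conscious male Sprague-Dawley rats (220-240 g), aortic and vena caval catheters, four per assay. Various doses given iv in 5% NaHCO3. AI (310 ng/kg iv) pressor responses taken before dosing and at 2-30 min intervals up to 6 h. Maximum-inhibition time point per dose used for the dose-response curve; ED50 interpolated.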

[1] = target: T2, Angiotensin-converting enzyme (Oryctolagus cuniculus, UniProt P12822); assay: In vitro inhibition of Angiotensin I converting enzyme isolated from rabbit lung extract.; assay type: tissue-based
T2 sequence (P12822 whole entry): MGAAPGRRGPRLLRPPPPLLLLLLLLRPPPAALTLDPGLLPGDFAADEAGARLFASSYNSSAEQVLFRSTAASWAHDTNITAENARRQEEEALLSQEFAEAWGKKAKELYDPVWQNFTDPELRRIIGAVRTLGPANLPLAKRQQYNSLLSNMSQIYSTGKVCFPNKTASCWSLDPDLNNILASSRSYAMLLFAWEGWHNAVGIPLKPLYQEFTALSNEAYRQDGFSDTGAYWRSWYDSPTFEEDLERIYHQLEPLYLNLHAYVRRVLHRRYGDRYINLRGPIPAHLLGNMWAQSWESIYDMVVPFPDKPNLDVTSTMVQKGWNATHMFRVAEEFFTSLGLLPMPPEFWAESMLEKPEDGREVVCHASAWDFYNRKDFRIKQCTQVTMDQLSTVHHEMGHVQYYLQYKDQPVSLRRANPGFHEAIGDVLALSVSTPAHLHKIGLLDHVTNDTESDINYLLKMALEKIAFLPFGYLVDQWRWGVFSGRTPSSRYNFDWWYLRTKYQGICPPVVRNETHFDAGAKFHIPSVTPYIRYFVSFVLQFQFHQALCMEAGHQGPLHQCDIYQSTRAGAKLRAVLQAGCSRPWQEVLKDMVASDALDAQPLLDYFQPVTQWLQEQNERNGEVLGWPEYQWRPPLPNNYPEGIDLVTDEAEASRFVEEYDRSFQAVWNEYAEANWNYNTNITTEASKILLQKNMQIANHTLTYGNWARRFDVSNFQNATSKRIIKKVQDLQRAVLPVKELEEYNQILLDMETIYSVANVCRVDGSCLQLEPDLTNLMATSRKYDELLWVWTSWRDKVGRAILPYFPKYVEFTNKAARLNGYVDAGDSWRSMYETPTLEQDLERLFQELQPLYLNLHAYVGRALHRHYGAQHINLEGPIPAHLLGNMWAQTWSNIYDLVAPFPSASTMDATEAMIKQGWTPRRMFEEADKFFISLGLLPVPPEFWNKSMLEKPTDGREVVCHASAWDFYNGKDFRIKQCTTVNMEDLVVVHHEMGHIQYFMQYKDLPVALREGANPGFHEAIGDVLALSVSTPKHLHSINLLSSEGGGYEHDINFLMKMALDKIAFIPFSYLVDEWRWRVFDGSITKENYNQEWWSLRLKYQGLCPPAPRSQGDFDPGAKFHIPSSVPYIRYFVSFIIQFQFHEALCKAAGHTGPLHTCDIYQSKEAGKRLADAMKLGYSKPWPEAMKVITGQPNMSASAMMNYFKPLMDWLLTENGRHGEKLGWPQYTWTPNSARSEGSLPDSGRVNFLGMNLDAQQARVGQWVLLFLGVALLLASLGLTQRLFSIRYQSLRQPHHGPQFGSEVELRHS
Method in brief: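 Rabbit lung acetone powder extract (1:20 dilution) as enzyme source; spectrophotometric hippuric acid formation from hippuryl-L-histidyl-L-leucine (5 mM final). Final concentrations: 100 mM phosphate buffer pH 8.3, 300 mM NaCl; varied inhibitor concentrations or vehicle. Incubated 30 min at 37 °C. Stopped with 1 N HCl, then ethyl acetate added.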

Row | IC50 (Neprilysin) [nM] | IC50 [1] [nM] | SMILES | ED50 (Rattus norvegicus) [µmol/kg]
1 | 49 | 8 | C[C@H]1CCC[C@H](NC(=O)[C@@H](S)Cc2ccccc2)C(=O)N1CC(=O)O | 0.11
2 | 92 | 26 | C[C@@H](C(=O)O)N1CCCC[C@H](NC(=O)[C@@H](S)Cc2ccccc2)C1=O | 1.22
3 | 31 | 25 | O=C(O)CN1C(=O)[C@@H](NC(=O)[C@@H](S)Cc2ccccc2)CCC[C@@H]1CCO | 0.08
4 | 140 | 23 | O=C(O)CN1C(=O)[C@@H](NC(=O)[C@@H](S)Cc2ccccc2)CCC[C@@H]1CC1CC1 | 
5 | 40 | 11 | CCC[C@H]1CCC[C@H](NC(=O)[C@@H](S)Cc2ccccc2)C(=O)N1CC(=O)O | 0.06
6 | 1650 | 17 | O=C(O)CN1C(=O)[C@@H](NC(=O)[C@@H](S)Cc2ccccc2)CCC[C@@H]1C1CCCC1 | 
7 | 64 | 7 | C=CC[C@H]1CCC[C@H](NC(=O)[C@@H](S)Cc2ccccc2)C(=O)N1CC(=O)O | 0.04
8 | 86 | 25 | CCC[C@H]1CCC[C@H](NC(=O)[C@@H](S)Cc2ccccc2)C(=O)N1[C@@H](CC)C(=O)O | 
9 |  |  | C[C@H](NC(=O)[C@@H](S)Cc1ccccc1)C(=O)N1CCC[C@H]1C(=O)O | 0.06
10 | 82 | 22 | O=C(O)CN1CCCC[C@H](NC(=O)[C@@H](S)Cc2ccccc2)C1=O | 0.84
11 | 6 | 12 | O=C(O)CN1C(=O)[C@@H](NC(=O)[C@@H](S)Cc2ccccc2)CCc2ccccc21 | 0.02
12 | 149 | 16 | C[C@@H]1CCC[C@H](NC(=O)[C@@H](S)Cc2ccccc2)C(=O)N1CC(=O)O | 
13 | 466 | 14 | CCC[C@@H]1CCC[C@H](NC(=O)[C@@H](S)Cc2ccccc2)C(=O)N1CC(=O)O | 
14 | 1660 | 10 | CC(C)C[C@H]1CCC[C@H](NC(=O)[C@@H](S)Cc2ccccc2)C(=O)N1CC(=O)O | 
15 | 1000 | 907 | CC(C)[C@@H](C(=O)O)N1CCCC[C@H](NC(=O)[C@@H](S)Cc2ccccc2)C1=O | 
16 | 32 | 479 | O=C(N[C@H]1CCCCN([C@@H](Cc2ccccc2)C(=O)O)C1=O)[C@@H](S)Cc1ccccc1 | 
17 | 25 | 11 | O=C(N[C@H]1CCC[C@H]2CCC[C@@H](C(=O)O)N2C1=O)[C@@H](S)Cc1ccccc1 | 0.12
18 | 18 | 5 | O=C(N[C@H]1CCC[C@H]2CC[C@@H](C(=O)O)N2C1=O)[C@@H](S)Cc1ccccc1 | 0.06
19 | 17 | 5 | CCC[C@H]1CCC[C@H](NC(=O)[C@@H](S)Cc2ccccc2)C(=O)N1[C@@H](C)C(=O)O | 0.12
